# Compound activity (PubChem)
# APP 5'UTR act = activators of APP 5'UTR luciferase reporter, primary screen, SH-SY5Y cells | SH-SY5Y APP 5'UTR luciferase reporter, luminescence; zero percent = DMSO vehicle wells | activation, % at 2 µM | 190,000 compounds, 1% hits | AID 1276, 2008;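 active = activation above a set limit, based on mean plus 3 SD of controls, cut at about 140% in these data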
# STAT3 inh = IL-6 driven STAT3 reporter inhibitors, primary screen, U3A cells, luciferase, luminescence, MLSCN library; IL-6 STAT3-luciferase reporter; host cell line lacks STAT1; inhibition, % at 5.5 µM; AID 862, 2007; 190,000 compounds, 0.89% hits;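 active = inhibition above the mean inhibition across all screened compounds plus 3 SD, cut at about 44% in these data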;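 also: 0% = DMSO only wells and 100% = 100 µM nifuroxazide control wells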
# STAT1 activator = STAT1 signaling activators, primary screen, cell-based, HTS, luciferase reporter. 200,000 compounds, 2.6% hits. activation (% of control), % at 5.5 µM. AID 932, 2007. NIH 3T3 STAT1-luciferase reporter, IFN-gamma, luminescence; 100% = IFN-gamma alone, no compound;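 active = activation above the screen-wide mean activation plus 3 SD, cut at about 130% in these data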;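 also: raw ratio to IFN-gamma control signal so 100% means no change and 0% no light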
# STAT1 inh = STAT1 signaling inhibitors, primary screen, cell-based, HTS, luciferase reporter | inhibition, % at 5.5 µM | NIH 3T3 STAT1-luciferase reporter, IFN-gamma, luminescence | AID 920, 2007 | 200,000 compounds, 0.35% hits;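 active = inhibition above a set limit, the mean inhibition across all tested compounds plus 3 SD, cut at about 34% in these data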;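 also: 0% = IFN-gamma with DMSO and 100% = IFN-gamma with 300 µM nifuroxazide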
# NF-kB neuron act = activators of NF-kB expression in neurons, primary screen, cell-based, HTS. 190,000 compounds, 1.6% hits. human neuronal cells, NF-kB reporter expression; hits give high values. fold change at 12.5 µM; in the data active = fold change above about 3.3
# STAT3 act = IL-6 driven STAT3 reporter potentiators, primary screen, U3A cells, luciferase, luminescence, MLSCN library; AID 871, 2007; activation (% of control), % at 5.6 µM; 190,000 compounds, 0.91% hits; IL-6 STAT3-luciferase reporter; 100% = signal with IL-6 EC80 alone;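 active = activation above the screen-wide mean of compound activation plus 3 SD, cut at about 130% in these data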;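 also: 0% = background luminescence of wells with medium and substrate only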
#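 Test system: human U3A cells carrying STAT3-luciferase construct; control set: IL-6-only wells as 100% reference; timing: compound pre-incubation 1 h before IL-6, then 6 h stimulation at 37 °C; also added: IL-6 stimulus at 33 ng/mL final; evaluation: % activation versus median of IL-6-stimulated wells; detection: reporter luminescence signal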
# An asterisk follows results filed as active; · = no result given. Rows were chosen to be rich in hits. Some 5.1% of all compounds tested hit in one or more screens of this group.
SMILES,APP 5'UTR act,STAT3 inh,STAT1 activator,STAT1 inh,NF-kB neuron act,STAT3 act
C/C(=N\NC(=O)CC1N=C(Cc2ccccc2)NNC1=O)c1ccc(Cl)cc1Cl (centres undefined),-15.8,10.8,96.7,3.6,0.79,93.9
CCC(=O)OC1(C#CCOc2ccc(OC)cc2)CCN(C)CC1,14.0,-2.1,96.7,3.6,1.12,104.9
CSc1nnc(-c2ccc(F)cc2)o1,3.0,17.4,107.5,-8.2,0.87,92.4
C/C(=N\Nc1nc2ccccc2s1)c1ccc(Br)s1,16.9,-22.3,95.3,3.0,1.3,125.6
O=C1CSCN1c1ccc(Cl)cc1,0.8,4.7,112.0,-15.5,1.25,101.5
CCc1nc(NCc2ccccn2)c2oc3ccccc3c2n1,·,·,·,·,0.52,·
Cn1c(CN2CCCCC2)nc2cc(NC(=O)c3ccccc3)ccc21,13.6,16.1,106.8,-7.3,1.06,89.5
O=C(Nc1ccc2c(c1)OCO2)c1c(Cl)nc2sccn12,31.8,-11.4,131.3*,-34.4,1.14,114.5
CCN(CC)C(=O)c1cc2sc3ccccc3c2s1,76.3,17.0,141.6*,-44.7,2.71,87.2
O=S(=O)(c1ccccc1)n1cc(-c2ccccn2)c(N2CCOCC2)n1,213.4*,0.5,104.3,-5.3,1.05,101.6
Cn1nnc2cc(C(=O)Nc3ccc(Cl)cc3)ccc21,41.5,15.2,132.2*,-36.8,1.48,90.6
Cc1sc(NC(=O)c2ccccc2F)c(CN2CCCCC2C)c1C (centres undefined),49.2,-4.1,136.8*,-41.6,1.72,107.9
Oc1c(Br)cc(C=Nc2ccc3nc(-c4ccccc4)[nH]c3c2)c(O)c1Br,69.8,9.0,132.9*,-37.2,0.83,102.3
CC1=Nc2cc(C(=O)NCc3ccco3)ccc2Sc2ccc(C)cc21,-96.2,-44.1,95.0,5.6,3.48*,133.8*
O=[N+]([O-])c1ccc2nc(-c3ccccc3[N+](=O)[O-])[nH]c2c1,1.0,6.1,125.6,-29.5,2.36,96.7
O=C(Nc1ccc(N2CCOCC2)c(Cl)c1)c1ccco1,113.2,22.5,148.6*,-52.5,3.44*,83.7
O=C(Nc1ccc(F)c(F)c1)c1ccc2c(c1)OCO2,80.6,24.1,138.1*,-41.9,2.52,82.4
COc1cc(C2NC(=S)NC(c3ccccc3)=C2C(C)=O)cc(Br)c1OCC(N)=O (centres undefined),43.5,0.9,105.6,-8.1,1.4,102.4
Oc1ccc(F)cc1-c1cc(-c2ccc3c(c2)OCCO3)n[nH]1,197.2*,6.3,110.0,-10.8,10.8*,98.5
O=C(Nc1ccc2c(c1)OCCO2)NC1CCCCC1,138.4*,20.9,129.2*,-31.8,5.23*,84.7
CCSCCOC(=O)C1=C(C)NC2=C(C(=O)CCC2)C1c1coc2ccccc2c1=O (centres undefined),-12.7,-51.3,95.2,5.3,0.8,144.5*
CCOC(=O)C1=C(C)N=c2s/c(=C3/C(=O)Nc4ccccc43)c(=O)n2C1c1ccc(C)cc1 (centres undefined),19.1,-16.0,99.4,0.6,0.93,116.2
COc1cc(OC)cc(C(=O)Nn2cc(C(=O)Nc3ccccc3F)c3ccccc3c2=O)c1,-12.7,-46.0,83.6,19.5,1.48,134.1*
COc1ccc(NC(=O)C(Cl)=C(Cl)Cl)cn1,-29.6,-2.3,96.6,4.2,1.86,102.4
CO/N=C/NC(=O)c1cn(-c2ccc(F)cc2)c(=O)c2ccccc12,14.7,9.6,98.3,1.9,1.04,98.4
SMILES,APP 5'UTR act,STAT3 inh,STAT1 activator,STAT1 inh,NF-kB neuron act,STAT3 act
CC(=O)CSc1nc2ccccc2o1,27.3,2.2,105.9,-6.5,1.55,100.8
Cc1ccc(NC(=S)N2CCCC(c3nc4ccccc4[nH]3)C2)cc1 (centres undefined),0.3,-3.3,94.1,5.5,0.55,109.8
CC(C)N1C(=O)CCC1C(=O)O (centres undefined),2.0,0.6,101.6,-1.8,1.24,107.5
COc1cc(CNCCc2ccccc2)ccc1OCC(N)=O,-4.0,-1.4,103.0,-0.8,1.29,99.1
O=C(Nc1ccc(Cc2ccc(NC(=O)C3CC3)c(O)c2)cc1O)C1CC1,-6.8,6.9,96.2,4.1,1.35,97.3
O=C(Nc1ccc2c(c1)OCO2)c1ccc(Cl)s1,183.5*,-16.4,130.5*,-33.4,9.79*,119.5
CCOc1ccc(-c2cc(CCCC(=O)NCCCOC)no2)cc1,-48.8,20.7,93.0,7.7,0.77,85.6
CCC(=O)Nc1cccc(-c2nnc(SCC(=O)c3ccccc3)n2C)c1,99.5,-9.7,148.5*,-53.6,2.82,109.0
C=CCn1c(-c2ccc(S(=O)(=O)N3CCOCC3)cc2)csc1=Nc1ccccc1,4.0,21.2,74.5,27.9,0.94,85.0
O=C(c1cc(-c2ccccc2)nc2ccccc12)N1CCc2ccccc2C1,15.7,-8.8,96.3,4.2,0.86,106.3
O=C(NCCc1ccc(F)cc1)Nc1ccc2c(c1)OCO2,48.2,5.6,133.8*,-38.1,2.23,105.6
Cc1ccc(C(=O)Nc2ccc3c(c2)OCCO3)o1,107.2,20.1,109.5,-10.5,4.01*,87.2
COCCN(CCOC)S(=O)(=O)c1ccc(C(=O)Nc2sc3c(c2C(N)=O)CCCCC3)cc1,90.0,-6.4,128.6*,-31.5,0.52,105.1
Cc1cc(C)nc(SCC(=O)Nc2ncc(Cc3ccc(Cl)c(Cl)c3)s2)n1,2.7,1.6,102.4,-0.1,1.63,96.8
N#C/C(=C(/O)COc1ccc(Cl)cc1)c1nc2ccccc2s1,16.3,-2.2,99.1,-1.9,0.94,105.9
COCCn1c(SCC(=O)Nc2nnc(C)s2)nnc1-c1ccncc1,12.0,2.6,96.5,3.8,1.35,100.8
COc1cc2c(C(=O)NC3CCCCCC3)cn(C)c(=O)c2cc1OC,15.4,-6.3,99.4,0.6,1.07,108.8
c1cc(-c2cccs2)nc(-c2cccs2)c1,9.1,15.8,98.0,2.3,1.25,87.0
O=c1[nH]c2ccc(Cl)cc2c(O)c1-c1ccccc1,-4.8,82.6*,67.2,45.3*,0.6,29.0
O=C(NC1CCCCC1)C(=S)NCCc1ccccc1,24.1,6.8,115.2,-18.6,1.37,97.3
CCOC(=O)N1CCC(=NNC(=O)COc2ccc(C#N)cc2)CC1,1.8,4.2,106.4,-7.1,0.94,101.0
O=S(=O)(Cc1cc(N2CCOCC2)nc(-c2ccccn2)n1)c1ccccc1,-15.2,-2.3,109.4,-9.4,1.51,104.0
CC(C)(C)C(=O)Nc1ccc(N=Nc2ccccc2)cc1,114.4,87.5*,37.0,67.0*,1.14,28.4
COc1ccc2oc(C(=O)NC(C)(C)C)c(C)c2c1,80.2,-15.2,145.5*,-54.2,0.96,116.9
Cc1nc2c(-c3ccccc3)c[nH]n2c(=O)c1Cc1ccccc1,92.5,-7.1,141.5*,-46.0,1.06,106.8
